Measured values reported in ChEMBL document CHEMBL1154697, “Design, synthesis and docking studies of new furobenzopyranones and pyranobenzopyranones as photoreagent towards DNA and as antimicrobial agents” (2010).

Legend:
Type in all cases: functional
Bacillus subtilis [1] = assay: Antimicrobial activity against 20 mins UV photosensitized Bacillus subtilis measured after overnight reincubation under dark condition by agar plate disc diffusion method
In short: (§1)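 B. subtilis 18 h broth culture (0.02 ml) mixed into 10 ml liquefied nutrient agar (beef extract, peptone, K2HPO4, agar). Each dish carries a DMF disc and a xanthotoxin disc (10 mg/ml DMF). Test plates kept dark at 37 °C for 3 h for diffusion, then uncovered and exposed to 365 nm UV for 20 min. A duplicate plate left unirradiated in the incubator overnight. Inhibition zones measured.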

Candida albicans = assay: Antifungal activity against Candida albicans at 50 mg/mL after 48 hrs by agar plate disc diffusion method; settings: read-out: IZ
In short: (§2)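 Discs placed on nutrient agar plates (15 ml agar seeded with 0.2 mL of 18 h liquid culture of each organism); plates incubated 37 °C for 48 h, inhibition zone diameter read in mm around each disc. DMF-impregnated discs as solvent control; tetracycline (antibacterial) and amphotericin B (antifungal) references run concurrently.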

Bacillus subtilis [2] = assay: Antimicrobial activity against Bacillus subtilis pretreated 3 hrs before UV photosensitization measured after overnight reincubation under dark condition by agar plate disc diffusion method; in short: as §1
Escherichia coli = assay: Antibacterial activity against Escherichia coli at 50 mg/mL after 48 hrs by agar plate disc diffusion method; settings: read-out: IZ; in short: as §2
Staphylococcus aureus = assay: Antibacterial activity against Staphylococcus aureus at 50 mg/mL after 48 hrs by agar plate disc diffusion method; settings: read-out: IZ; in short: as §2

| Structure (SMILES) | inhibition zone (IZ) (Bacillus subtilis [1]) [millimeter] | zone of inhibition at 50000 µg/mL (Candida albicans) [mm] | inhibition zone (IZ) (Bacillus subtilis [2]) [millimeter] | zone of inhibition at 50000 µg/mL (Escherichia coli) [mm] | zone of inhibition at 50000 µg/mL (Staphylococcus aureus) [mm] |
| --- | --- | --- | --- | --- | --- |
| Cc1c(-c2nnc(S)n2Cc2ccccc2)c(=O)oc2ccc3c(-c4ccccc4)cc(=O)oc3c12 | 12 | – | – | – | – |
| C[C@@H]1[C@H](O)[C@@H](C)/C=C/C=C/C=C/C=C/C=C/C=C/C=C/[C@H](O[C@@H]2O[C@H](C)[C@@H](O)[C@H](N)[C@@H]2O)C[C@@H]2O[C@](O)(C[C@@H](O)C[C@@H](O)[C@H](O)CC[C@@H](O)C[C@@H](O)CC(=O)O[C@H]1C)C[C@H](O)[C@H]2C(=O)O [AMPHOTERICIN B] | – | 30 | – | – | – |
| CN(C)[C@@H]1C(O)=C(C(N)=O)C(=O)[C@@]2(O)C(O)=C3C(=O)c4c(O)cccc4[C@@](C)(O)[C@H]3C[C@@H]12 [TETRACYCLINE] | – | – | 30 | 34 | 36 |
| COc1c2occc2c(OC)c2c(C)c(-c3nnc(S)n3Cc3ccccc3)c(=O)oc12 | 11 | – | – | – | – |
| Cc1c(C(=O)NNC(=S)NCc2ccccc2)c(=O)oc2ccc3c(-c4ccccc4)cc(=O)oc3c12 | 22 | – | 18 | 20 | 30 |
| COc1c2occc2c(OC)c2c(C)c(C(=O)NN)c(=O)oc12 | 14 | – | 12 | 18 | – |
| COc1c2occc2c(OC)c2c(C)c(C(=O)NNC(=S)NCc3ccccc3)c(=O)oc12 | 12 | – | 10 | – | – |
| COc1c2occc2cc2ccc(=O)oc12 [METHOXSALEN] | 12 | – | – | – | – |
